Two compounds from ChEMBL document CHEMBL1124441, “Synthesis of congeners and prodrugs. 3. Water-soluble prodrugs of taxol with potent antitumor activity” (1989) can be followed below.

Each structure is given as a SMILES string.

What all share (assay type): functional, Mus musculus
Common to all, as to settings: route intraperitoneal

Test [1] has as its system B16. The test can be described thus: Antitumor activity in B16 Melanoma system animals is indicated by survivors on day 4 at a dose of 25 mg/kg intraperitoneally. Summed up: (§1)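 B16 melanoma, 10^6 cells inoculated ip on day 0. Ip treatment started day 1, schedule Q01Dx09 (one dose daily for 9 days). The score is live animals on day 4 over total animals; early deaths are taken as drug toxicity.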

Test [2] concerns B16. As to the kind of experiment: Difference in body weight in grams between test and control animals at a dose of 12.5 mg/kg intraperitoneally. Summed up: (§2)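 B16 melanoma system: 10⁶ tumor cells inoculated ip on day 0. Drug given ip once daily for 9 days (Q01Dx09) starting day 1, dose as mg/kg body weight per injection. Read-out is the body-weight difference in grams, treated minus control animals. Early deaths, taken as toxicity, are scored on day 4.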

Test [3] concerns B16. The test can be described thus: Difference in body weight in grams between test and control animals at a dose of 6.25 mg/kg intraperitoneally. Summed up: as §2
Test [4] concerns B16. The test can be described thus: Percent of median lifetime of test animals divided by the median lifetime of control animals at a dose of 50 mg/kg intraperitoneally. Summed up:
(§3)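 B16 melanoma inoculated ip (10⁶ cells) on day 0. Daily ip treatment for 9 days (Q01Dx09) begins day 1, dosed per injection in mg/kg. %T/C is the median lifespan of treated animals divided by that of tumored untreated controls, ×100. Cures are animals alive on the last test day. Toxic deaths are assessed on day 4.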

Test [5] has as its system B16. The test can be described thus: Percent of median lifetime of test animals divided by the median lifetime of control animals at a dose of 12.5 mg/kg intraperitoneally. In a few lines:
as §3

In test [6] the test system is B16. The test can be described thus: Antitumor activity in B16 Melanoma system animals is indicated by survivors on day 4 at a dose of 50 mg/kg intraperitoneally. In a few lines: as §1
The test system of test [7] is B16. The test can be described thus: Percent of median lifetime of test animals divided by the median lifetime of control animals at a dose of 6.25 mg/kg intraperitoneally. In a few lines: as §3
The test system of test [8] is B16. As to the kind of experiment: Antitumor activity in B16 Melanoma system animals is indicated by survivors on day 4 at a dose of 12.5 mg/kg intraperitoneally. Summed up:
as §1

Test [9] has as its system B16. As to the kind of experiment: Difference in body weight in grams between test and control animals at a dose of 25 mg/kg intraperitoneally. Summed up: as §2
Test [10] deals with B16. The test can be described thus: Percent of median lifetime of test animals divided by the median lifetime of control animals at a dose of 25 mg/kg intraperitoneally. Summed up: as §3
Test [11] concerns B16. The test can be described thus: Antitumor activity in B16 Melanoma system animals is indicated by survivors on day 4 at a dose of 6.25 mg/kg intraperitoneally. In a few lines: as §1
In test [12] the test system is B16. The test can be described thus: Difference in body weight in grams between test and control animals at a dose of 50 mg/kg intraperitoneally. In a few lines:
as §2

For test [13], the system named is B16. The test can be described thus: Percent of median lifetime of test animals divided by the median lifetime of control animals at a dose of 22 mg/kg intraperitoneally. Summed up: as §3
For test [14], the system named is B16. The test can be described thus: Antitumor activity in B16 Melanoma system animals is indicated by survivors on day 4 at a dose of 44 mg/kg intraperitoneally. In a few lines:
as §1

Test [15] deals with B16. As to the kind of experiment: Antitumor activity in B16 Melanoma system animals is indicated by survivors on day 4 at a dose of 22 mg/kg intraperitoneally. Summed up:
as §1

The subject of test [16] is B16. The test can be described thus: Percent of median lifetime of test animals divided by the median lifetime of control animals at a dose of 11 mg/kg intraperitoneally. Summed up: as §3
The test system of test [17] is B16. As to the kind of experiment: Difference in body weight in grams between test and control animals at a dose of 11 mg/kg intraperitoneally. Summed up:
as §2

Test [18] has as its system B16. As to the kind of experiment: Antitumor activity in B16 Melanoma system animals is indicated by survivors on day 4 at a dose of 11 mg/kg intraperitoneally. Summed up:
as §1

The subject of test [19] is B16. As to the kind of experiment: Difference in body weight in grams between test and control animals at a dose of 22 mg/kg intraperitoneally. Summed up: as §2
Test [20] relates to B16. The test can be described thus: Antitumor activity in B16 Melanoma system animals is indicated by survivors on day 4 at a dose of 2.75 mg/kg intraperitoneally. In a few lines: as §1
Test [21] has as its system B16. The test can be described thus: Difference in body weight in grams between test and control animals at a dose of 5.5 mg/kg intraperitoneally. Summed up:
as §2

Test [22] relates to B16. The test can be described thus: Percent of median lifetime of test animals divided by the median lifetime of control animals at a dose of 2.75 mg/kg intraperitoneally. In a few lines: as §3
The subject of test [23] is B16. As to the kind of experiment: Difference in body weight in grams between test and control animals at a dose of 2.75 mg/kg intraperitoneally. Summed up: as §2
Test [24] concerns B16. The test can be described thus: Percent of median lifetime of test animals divided by the median lifetime of control animals at a dose of 44 mg/kg intraperitoneally. In a few lines:
as §3

Test [25] deals with B16. As to the kind of experiment: Difference in body weight in grams between test and control animals at a dose of 44 mg/kg intraperitoneally. In a few lines:
as §2

The subject of test [26] is B16. As to the kind of experiment: Percent of median lifetime of test animals divided by the median lifetime of control animals at a dose of 5.5 mg/kg intraperitoneally. Summed up: as §3
Test [27] concerns B16. The test can be described thus: Antitumor activity in B16 Melanoma system animals is indicated by survivors on day 4 at a dose of 5.5 mg/kg intraperitoneally. In a few lines: as §1

Regarding `CC(=O)OC1C(=O)[C@@]2(C)[C@H]([C@H](OC(=O)c3ccccc3)[C@]3(O)CC(OC(=O)C(OC(=O)CCC(=O)O)C(NC(=O)c4ccccc4)c4ccccc4)C(C)=C1C3(C)C)[C@]1(OC(C)=O)CO[C@@H]1C[C@@H]2O.CNC[C@H](O)[C@@H](O)[C@H](O)[C@H](O)CO` (some centres not stated), the Activity in test [1], in test [6], in [8] and in test [11] was 10 in each case. Further, the Weight difference in test [2] is 0.3 g; in test [3] it was -0.2 g; in test [9] it was 0.3 g; in test [12] it was -0.6 g. Also, the T/C in test [4] is listed as 241%; in test [5] it was 134%; in test [7] it was 125%; in test [10], 176%.

`CC(=O)OC1C(=O)[C@]2(C)[C@@H](OC(=O)CCC(=O)O)C[C@H]3OC[C@@]3(OC(C)=O)[C@H]2[C@H](OC(=O)c2ccccc2)[C@]2(O)CC(OC(=O)C(OC(=O)CCC(=O)O)C(NC(=O)c3ccccc3)c3ccccc3)C(C)=C1C2(C)C` (some centres not stated): the T/C in test [13] is given as 105%; in test [16], 124%; in test [22], 109%; in [24], 114%; in [26], 113%. The Activity in test [14], in test [15], in [18], in test [20] and in test [27] was 10 throughout. The Weight difference in test [17] is given as 0.1 g; in test [19], 0.3 g; in test [21] it was -0.3 g; in [23] it was -0.3 g; in [25], 0 g.

By T/C is commonly meant the ratio of treated to control.
